The M2OR odorant receptor database
Substitutions are numbered along the chain they refer to.

Columns and labels:
Details in all cases: stereoisomer not certain
OR5K1 (Homo sapiens) = molecular target: T1, OR5K1 (Homo sapiens) (UniProt Q8NHB7)
T1 sequence (whole entry): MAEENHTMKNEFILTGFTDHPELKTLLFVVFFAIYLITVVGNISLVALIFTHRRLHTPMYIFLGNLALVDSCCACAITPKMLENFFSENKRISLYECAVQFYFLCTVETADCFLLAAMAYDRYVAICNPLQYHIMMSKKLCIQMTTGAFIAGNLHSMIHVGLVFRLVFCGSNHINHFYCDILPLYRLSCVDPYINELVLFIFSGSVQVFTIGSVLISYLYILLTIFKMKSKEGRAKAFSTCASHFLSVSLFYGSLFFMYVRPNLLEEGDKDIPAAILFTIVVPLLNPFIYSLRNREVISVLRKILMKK
Outline: (§1)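 Assay methods differ from source to source, frequently being transient luciferase assays in mammalian cell lines. For each receptor–molecule pair, the label responsive (active) applies when the original authors judged the measured signal statistically different from baseline, and non-responsive (inactive) applies otherwise.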

OR5H2 = system: T2, OR5H2
T2 sequence (whole entry): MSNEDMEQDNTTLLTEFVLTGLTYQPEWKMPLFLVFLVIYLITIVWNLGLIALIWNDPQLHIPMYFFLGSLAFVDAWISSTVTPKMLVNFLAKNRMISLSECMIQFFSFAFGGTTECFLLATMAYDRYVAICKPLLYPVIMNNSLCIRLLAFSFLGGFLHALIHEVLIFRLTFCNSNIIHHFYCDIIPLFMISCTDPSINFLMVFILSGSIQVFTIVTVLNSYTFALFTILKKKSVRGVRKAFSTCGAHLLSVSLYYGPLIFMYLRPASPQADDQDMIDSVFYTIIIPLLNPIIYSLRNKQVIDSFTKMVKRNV
Outline: as §1

OR5H6 (Homo sapiens) = molecular target: T3, OR5H6 (Homo sapiens) (UniProt Q8NGV6)
T3 sequence (whole entry): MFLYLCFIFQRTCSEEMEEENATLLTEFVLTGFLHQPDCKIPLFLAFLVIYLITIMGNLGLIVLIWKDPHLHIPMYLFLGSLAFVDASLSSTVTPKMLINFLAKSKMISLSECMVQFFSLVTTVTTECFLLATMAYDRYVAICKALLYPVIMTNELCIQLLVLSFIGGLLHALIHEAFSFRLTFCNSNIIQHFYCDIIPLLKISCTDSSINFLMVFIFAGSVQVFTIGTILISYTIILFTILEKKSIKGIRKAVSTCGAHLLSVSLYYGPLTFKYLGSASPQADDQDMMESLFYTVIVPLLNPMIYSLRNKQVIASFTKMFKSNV
Outline: as §1

OR5J2 (Homo sapiens) = molecular target: T4, OR5J2 (Homo sapiens) (UniProt Q8NH18)
T4 sequence (whole entry): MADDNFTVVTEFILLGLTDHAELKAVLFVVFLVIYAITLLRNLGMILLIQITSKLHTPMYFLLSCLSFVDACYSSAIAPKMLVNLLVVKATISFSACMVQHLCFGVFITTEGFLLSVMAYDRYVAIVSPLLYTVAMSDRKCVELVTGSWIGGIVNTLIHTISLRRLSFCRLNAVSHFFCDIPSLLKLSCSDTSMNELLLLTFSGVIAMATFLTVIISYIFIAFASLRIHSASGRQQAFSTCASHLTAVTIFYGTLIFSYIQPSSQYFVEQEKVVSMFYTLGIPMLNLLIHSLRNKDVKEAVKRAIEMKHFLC
Outline: as §1

OR5K2 (Homo sapiens) = molecular target: T5, OR5K2 (Homo sapiens) (UniProt Q8NHB8)
T5 sequence (whole entry): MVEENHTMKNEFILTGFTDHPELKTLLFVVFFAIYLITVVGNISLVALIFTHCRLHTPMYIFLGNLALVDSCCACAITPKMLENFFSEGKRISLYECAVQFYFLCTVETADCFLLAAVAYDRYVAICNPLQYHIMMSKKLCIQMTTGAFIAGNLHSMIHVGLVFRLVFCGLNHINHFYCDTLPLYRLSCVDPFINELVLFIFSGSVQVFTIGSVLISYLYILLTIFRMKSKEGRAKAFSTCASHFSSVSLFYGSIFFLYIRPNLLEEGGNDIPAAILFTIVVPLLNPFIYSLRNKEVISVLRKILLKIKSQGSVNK
Outline: as §1

OR5H1 = system: T6, OR5H1
T6 sequence (whole entry): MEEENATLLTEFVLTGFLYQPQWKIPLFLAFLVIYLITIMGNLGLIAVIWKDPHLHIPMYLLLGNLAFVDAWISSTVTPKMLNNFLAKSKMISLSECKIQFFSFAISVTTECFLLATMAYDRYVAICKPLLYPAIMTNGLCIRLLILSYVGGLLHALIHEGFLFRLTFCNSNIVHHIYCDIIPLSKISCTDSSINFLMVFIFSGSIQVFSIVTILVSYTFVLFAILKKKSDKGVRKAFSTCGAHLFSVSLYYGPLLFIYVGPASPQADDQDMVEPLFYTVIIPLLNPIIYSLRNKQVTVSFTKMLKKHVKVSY
Outline: as §1

OR5I1 (Homo sapiens) = molecular target: T7, OR5I1 (Homo sapiens) (UniProt Q13606)
T7 sequence (whole entry): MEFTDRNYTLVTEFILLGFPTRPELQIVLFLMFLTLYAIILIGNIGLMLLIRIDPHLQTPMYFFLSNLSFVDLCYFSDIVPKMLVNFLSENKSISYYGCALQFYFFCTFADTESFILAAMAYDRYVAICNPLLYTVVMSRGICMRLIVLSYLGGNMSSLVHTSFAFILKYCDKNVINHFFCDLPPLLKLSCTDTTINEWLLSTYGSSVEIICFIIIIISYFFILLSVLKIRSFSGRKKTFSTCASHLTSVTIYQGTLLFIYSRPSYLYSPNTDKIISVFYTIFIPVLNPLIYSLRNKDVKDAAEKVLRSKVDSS
Outline: as §1

OR5K2 L197M = system: T8, OR5K2 L197M
T8 sequence (whole entry): T5 sequence (whole entry) with L197M
Outline: as §1

OR5H8 (Homo sapiens) = OR5H8 (Homo sapiens) (UniProt P0DN80)
Chain of OR5H8 (Homo sapiens) (P0DN80 whole entry): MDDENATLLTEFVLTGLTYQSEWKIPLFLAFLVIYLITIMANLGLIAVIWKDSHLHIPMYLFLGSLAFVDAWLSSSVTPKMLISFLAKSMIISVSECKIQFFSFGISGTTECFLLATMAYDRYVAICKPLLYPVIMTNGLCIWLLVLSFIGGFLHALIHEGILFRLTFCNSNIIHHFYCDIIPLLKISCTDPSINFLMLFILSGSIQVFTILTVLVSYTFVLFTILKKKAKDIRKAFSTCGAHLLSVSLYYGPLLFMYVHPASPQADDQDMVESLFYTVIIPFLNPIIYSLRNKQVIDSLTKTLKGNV
Outline: as §1

CCCCCc1ccccn1
odorant receptor agonist call (OR5K1 (Homo sapiens)): inactive

CCCCCC1CCC(=O)O1 (stereo not given)
odorant receptor agonist call (OR5K1 (Homo sapiens)): inactive

CC(C)(S)CCOC=O
odorant receptor agonist call (OR5K1 (Homo sapiens)): inactive

CC(C)CC=O
odorant receptor agonist call (OR5K1 (Homo sapiens)): inactive

CCCCCC(=O)C(C)C(C)=O (stereo not given)
odorant receptor agonist call (OR5H2): inactive | odorant receptor agonist call (OR5H6 (Homo sapiens)): inactive | odorant receptor agonist call (OR5J2 (Homo sapiens)): inactive | odorant receptor agonist call (OR5K1 (Homo sapiens)): inactive | odorant receptor agonist call (OR5K2 (Homo sapiens)): inactive

CCCCCCCC(=O)OCC
odorant receptor agonist call (OR5K1 (Homo sapiens)): inactive

CCCCC(S)C(C)CO (stereo not given)
odorant receptor agonist call (OR5H2): inactive | odorant receptor agonist call (OR5H6 (Homo sapiens)): inactive | odorant receptor agonist call (OR5J2 (Homo sapiens)): inactive | odorant receptor agonist call (OR5K1 (Homo sapiens)): inactive | odorant receptor agonist call (OR5K2 (Homo sapiens)): inactive

CC1=C(O)C(=O)C(C)O1 (stereo not given)
odorant receptor agonist call (OR5H1): inactive | odorant receptor agonist call (OR5H2): inactive | odorant receptor agonist call (OR5H6 (Homo sapiens)): inactive | odorant receptor agonist call (OR5I1 (Homo sapiens)): inactive | odorant receptor agonist call (OR5J2 (Homo sapiens)): inactive | odorant receptor agonist call (OR5K1 (Homo sapiens)): inactive | odorant receptor agonist call (OR5K2 (Homo sapiens)): inactive | odorant receptor agonist call (OR5K2 L197M): inactive

CC(=O)c1c(C)c([N+](=O)[O-])c(C(C)(C)C)c([N+](=O)[O-])c1C
odorant receptor agonist call (OR5H2): inactive | odorant receptor agonist call (OR5H6 (Homo sapiens)): inactive | odorant receptor agonist call (OR5H8 (Homo sapiens)): inactive | odorant receptor agonist call (OR5I1 (Homo sapiens)): inactive | odorant receptor agonist call (OR5J2 (Homo sapiens)): inactive | odorant receptor agonist call (OR5K2 (Homo sapiens)): inactive

CCc1cccc(O)c1
odorant receptor agonist call (OR5K1 (Homo sapiens)): inactive

O=c1ccc2ccccc2o1
odorant receptor agonist call (OR5K1 (Homo sapiens)): inactive

C=C1CCC2CC1C2(C)C (stereo not given)
odorant receptor agonist call (OR5K1 (Homo sapiens)): inactive

CCC1OC(=O)C(O)=C1C (stereo not given)
odorant receptor agonist call (OR5H1): inactive | odorant receptor agonist call (OR5H2): inactive | odorant receptor agonist call (OR5H6 (Homo sapiens)): inactive | odorant receptor agonist call (OR5I1 (Homo sapiens)): inactive | odorant receptor agonist call (OR5J2 (Homo sapiens)): inactive | odorant receptor agonist call (OR5K1 (Homo sapiens)): inactive | odorant receptor agonist call (OR5K2 (Homo sapiens)): inactive | odorant receptor agonist call (OR5K2 L197M): inactive

CCOC(=O)c1ccccc1
odorant receptor agonist call (OR5K1 (Homo sapiens)): inactive

C=CC(=C)CCC=C(C)C
odorant receptor agonist call (OR5K1 (Homo sapiens)): inactive

CSCCCO
odorant receptor agonist call (OR5K1 (Homo sapiens)): inactive

SCc1cccs1
odorant receptor agonist call (OR5K1 (Homo sapiens)): inactive

CCCCCC=CCCC=O
odorant receptor agonist call (OR5K1 (Homo sapiens)): inactive

CCCCC=CC=O
odorant receptor agonist call (OR5K1 (Homo sapiens)): inactive

CC1=CCC(C(C)(C)S)CC1 (stereo not given)
odorant receptor agonist call (OR5K1 (Homo sapiens)): inactive

CC(C)=CCCC(C)=CCO
odorant receptor agonist call (OR5K1 (Homo sapiens)): inactive

CCOC(C)OCC
odorant receptor agonist call (OR5K1 (Homo sapiens)): inactive

CSC
odorant receptor agonist call (OR5K1 (Homo sapiens)): inactive

C=CCSC
odorant receptor agonist call (OR5K1 (Homo sapiens)): inactive

COC(=O)C(C)C
odorant receptor agonist call (OR5K1 (Homo sapiens)): inactive

C=C1CCC2(C(C)C)CC12 (stereo not given)
odorant receptor agonist call (OR5K1 (Homo sapiens)): inactive

CCCCCCC=CC=O
odorant receptor agonist call (OR5K1 (Homo sapiens)): inactive

CCC(S)C(C)=O (stereo not given)
odorant receptor agonist call (OR5K1 (Homo sapiens)): inactive

CC=CC(=O)C(C)CC (stereo not given)
odorant receptor agonist call (OR5K1 (Homo sapiens)): inactive

CCC(=O)C(C)S (stereo not given)
odorant receptor agonist call (OR5K1 (Homo sapiens)): inactive

CCCCCCC1CCC(=O)O1 (stereo not given)
odorant receptor agonist call (OR5K1 (Homo sapiens)): inactive

CCCSSCCC
odorant receptor agonist call (OR5K1 (Homo sapiens)): inactive

C=C(C)c1ccc(C)cc1
odorant receptor agonist call (OR5K1 (Homo sapiens)): inactive

CSCSC
odorant receptor agonist call (OR5K1 (Homo sapiens)): inactive

Cc1c[nH]c2ccccc12
odorant receptor agonist call (OR5K1 (Homo sapiens)): inactive

CCCCCCCC(=O)[O-].[H+]
odorant receptor agonist call (OR5K1 (Homo sapiens)): inactive

C=Cc1ccc(O)c(OC)c1
odorant receptor agonist call (OR5K1 (Homo sapiens)): inactive

OCC=Cc1ccccc1
odorant receptor agonist call (OR5K1 (Homo sapiens)): inactive

CCCCCCCCC=CC=O
odorant receptor agonist call (OR5K1 (Homo sapiens)): inactive

CCCCCC=O
odorant receptor agonist call (OR5K1 (Homo sapiens)): inactive

CCO
odorant receptor agonist call (OR5K1 (Homo sapiens)): inactive

C=CC(=O)CCCCC
odorant receptor agonist call (OR5K1 (Homo sapiens)): inactive

CCCCC(CC)CCC(=O)O (stereo not given)
odorant receptor agonist call (OR5K1 (Homo sapiens)): inactive

CC(=O)C1=NCCS1
odorant receptor agonist call (OR5K1 (Homo sapiens)): inactive

CCCCCCCCCC(=O)OCC
odorant receptor agonist call (OR5K1 (Homo sapiens)): inactive

CC=CC(=O)C1=C(C)CCCC1(C)C
odorant receptor agonist call (OR5K1 (Homo sapiens)): inactive

CCC=CCCC=O
odorant receptor agonist call (OR5K1 (Homo sapiens)): inactive

CCC=CCCC=CCO
odorant receptor agonist call (OR5K1 (Homo sapiens)): inactive

CCOC(=O)C1CCCCC1
odorant receptor agonist call (OR5K1 (Homo sapiens)): inactive

CC=Cc1ccc(OC)cc1
odorant receptor agonist call (OR5K1 (Homo sapiens)): inactive

CCC(=O)C1=NCCC1
odorant receptor agonist call (OR5K1 (Homo sapiens)): inactive

CCOC(=O)CCSC
odorant receptor agonist call (OR5K1 (Homo sapiens)): inactive

CC(=O)C(C)O (stereo not given)
odorant receptor agonist call (OR5K1 (Homo sapiens)): inactive
